Source: BindingDB's records for doi:10.1021/jm0309203 (University of Bath, 2003)

Assays:
[1] = biological target: Mu-type opioid receptor (Homo sapiens, UniProt P35372); assay: Binding affinity against cloned human Opioid receptor mu 1 transfected into chinese hamster ovary cells using [3H]DAMGO as radioligand
How it was run: (§1)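 Competition binding in CHO cells transfected with cloned human opioid receptors, using [3H]DAMGO (μ), [3H]Cl-DPDPE (δ) and [3H]U69,593 (κ) as displaced radioligands. Hill slopes were examined. Data are averages of two experiments, each run in triplicate.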

[2] = biological target: Delta-type opioid receptor (Homo sapiens, UniProt P41143); assay: Binding affinity against cloned human Opioid receptor delta 1 transfected into chinese hamster ovary cells using [3H]Cl-DPDPE as radioligand; how it was run: as §1
Delta-type opioid receptor, sequence (P41143 whole entry): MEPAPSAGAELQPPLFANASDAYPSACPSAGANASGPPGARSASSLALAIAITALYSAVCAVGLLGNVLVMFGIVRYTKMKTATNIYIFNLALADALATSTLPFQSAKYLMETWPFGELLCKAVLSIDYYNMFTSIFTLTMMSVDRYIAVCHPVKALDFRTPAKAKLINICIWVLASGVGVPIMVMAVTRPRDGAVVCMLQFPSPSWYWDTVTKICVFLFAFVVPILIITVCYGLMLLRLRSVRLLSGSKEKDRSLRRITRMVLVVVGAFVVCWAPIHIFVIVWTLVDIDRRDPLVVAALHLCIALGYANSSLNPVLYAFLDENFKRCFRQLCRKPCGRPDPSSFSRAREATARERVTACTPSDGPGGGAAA

Mu-type opioid receptor, sequence (P35372 whole entry): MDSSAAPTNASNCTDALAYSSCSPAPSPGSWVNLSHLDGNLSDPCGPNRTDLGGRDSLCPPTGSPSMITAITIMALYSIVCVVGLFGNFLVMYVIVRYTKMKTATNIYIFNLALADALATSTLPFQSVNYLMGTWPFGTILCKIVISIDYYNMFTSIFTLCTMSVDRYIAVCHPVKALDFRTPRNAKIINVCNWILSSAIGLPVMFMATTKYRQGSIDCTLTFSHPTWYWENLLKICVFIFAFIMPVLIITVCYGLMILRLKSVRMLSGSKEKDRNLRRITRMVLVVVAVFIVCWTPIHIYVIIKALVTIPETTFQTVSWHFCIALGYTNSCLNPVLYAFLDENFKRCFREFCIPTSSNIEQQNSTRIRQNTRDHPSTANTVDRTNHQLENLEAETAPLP

Structure (SMILES)	Ki [1] [nM]	Ki [2] [nM]
NC(=Nc1ccc2[nH]c3c(c2c1)C[C@@]1(O)C2Cc4ccc(O)c5c4[C@@]1(CCN2CC1CC1)[C@H]3O5)NCc1ccccc1 [7-benzylamino(imino)methylamino-22-cyclopropylmethyl-14-oxa-11,22-diazaheptacyclo[13.9.1.01,13.02,21.04,12.05,10.019,25]pentacosa-4(12),5(10),6,8,15,17,19(25)-heptaene-2,16-diol]	10	–
CCCNC(=Nc1ccc2[nH]c3c(c2c1)C[C@@]1(O)C2Cc4ccc(O)c5c4[C@@]1(CCN2CC1CC1)[C@H]3O5)NCC1CC1 [22-cyclopropylmethyl-7-cyclopropylmethylamino(propylimino)methylamino-14-oxa-11,22-diazaheptacyclo[13.9.1.01,13.02,21.04,12.05,10.019,25]pentacosa-4(12),5(10),6,8,15,17,19(25)-heptaene-2,16-diol]	–	15
